From ChEMBL document CHEMBL6182837, “Discovery and biological evaluation of nitrofuranyl-pyrazolopyrimidine hybrid conjugates as potent antimicrobial agents targeting Staphylococcus aureus and methicillin-resistant S. aureus” (RSC Med Chem, 2025)
Values after ≈ are worked out from the molar mass of the structure shown. Active and inactive are the calls of the source. The calls are words filed in the database; no cut-off is given here.

Assays:
Escherichia coli = assay: Antibacterial activity against Escherichia coli ATCC 25922 incubated for 24 hrs by Alamar blue staining based microdilution method; assay type: functional
Staphylococcus aureus [1] = assay: Antibacterial activity against methicillin-resistant Staphylococcus aureus ATCC 15187 incubated for 24 hrs by Alamar blue staining based microdilution method; assay type: functional
[2] = Cytotoxicity in human HepG2 cells incubated for 24 hrs by MTT assay; assay type: toxicity, cell-based
Method in brief: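 HepG2 cells, 1 × 10^4 per well in DMEM/10% FBS, 24 h attachment; compounds 200 to 0.19 μg ml−1 for 24 h at 37 °C, 5% CO2; MTT 2.5 mg ml−1 for 3 h, formazan in DMSO, OD 570 nm; doxorubicin 10 μM control.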

Staphylococcus aureus [3] = assay: Antibacterial activity against Staphylococcus aureus ATCC 29213 incubated for 24 hrs by Alamar blue staining based microdilution method; assay type: functional
Staphylococcus aureus [4] = assay: Antibacterial activity against Staphylococcus aureus SA-K2191 overexpressing MsrA by Alamar blue staining based analysis; assay type: functional
Staphylococcus aureus [5] = assay: Antibacterial activity against Staphylococcus aureus SA-K2192 overexpressing TetK by Alamar blue staining based analysis; assay type: functional
Staphylococcus aureus [6] = assay: Antibacterial activity against Staphylococcus aureus SA-1199B overexpressing NorA by Alamar blue staining based analysis; assay type: functional
Staphylococcus aureus [7] = assay: Antibacterial activity against Ciprofloxacin-sensitive Staphylococcus aureus […] by Alamar blue staining based analysis; assay type: functional

Compound	MIC (Escherichia coli)	MIC (Staphylococcus aureus [1]) [µg/mL]	IC50 at 24 h [2] [µg/mL]	MIC (Staphylococcus aureus [3]) [µg/mL]	MIC (Staphylococcus aureus [4]) [µg/mL]	MIC (Staphylococcus aureus [5]) [µg/mL]	MIC (Staphylococcus aureus [6]) [µg/mL]	MIC (Staphylococcus aureus [7]) [µg/mL]
CCCc1nn(C)c2c(NC3CCOCC3)nc(-c3ccc([N+](=O)[O-])o3)nc12	inactive	> 32	> 50	> 32	–	–	–	–
CCCc1nn(C)c2c(NCc3ccc(OC)c(F)c3)nc(-c3ccc([N+](=O)[O-])o3)nc12	inactive	> 32	> 50	> 32	–	–	–	–
CCCc1nn(C)c2c(Nc3ccc(OC(F)(F)F)cc3)nc(-c3ccc([N+](=O)[O-])o3)nc12	inactive	> 32	> 50	> 32	–	–	–	–
CCCc1nn(C)c2c(Nc3cccc(F)c3)nc(-c3ccc([N+](=O)[O-])o3)nc12	inactive	4 (≈ 10.1 µM)	38.9 (≈ 98 µM)	> 32	–	–	–	–
CCCc1nn(C)c2c(Nc3ccncc3)nc(-c3ccc([N+](=O)[O-])o3)nc12	4 µg/mL (≈ 10.5 µM)	4 (≈ 10.5 µM)	> 50	0.5 (≈ 1.32 µM)	–	–	–	–
CCCc1nn(C)c2c(Nc3ccc(Cl)cc3)nc(-c3ccc([N+](=O)[O-])o3)nc12	inactive	> 32	> 50	> 32	–	–	–	–
CCCc1nn(C)c2c(N3CCOCC3)nc(-c3ccc([N+](=O)[O-])o3)nc12	inactive	> 32	> 50	> 32	–	–	–	–
CCCc1nn(C)c2c(N3CCN(c4cccc(O)c4)CC3)nc(-c3ccc([N+](=O)[O-])o3)nc12	inactive	> 32	> 50	> 32	–	–	–	–
CCCc1nn(C)c2c(N3CCC(O)CC3)nc(-c3ccc([N+](=O)[O-])o3)nc12	inactive	0.5 (≈ 1.29 µM)	> 50	16 (≈ 41.4 µM)	–	–	–	–
CCCc1nn(C)c2c(NCCO)nc(-c3ccc([N+](=O)[O-])o3)nc12	inactive	8 (≈ 23.1 µM)	> 50	> 32	–	–	–	–
CCCc1nn(C)c2c(NCCCO)nc(-c3ccc([N+](=O)[O-])o3)nc12	inactive	2 (≈ 5.55 µM)	> 50	4 (≈ 11.1 µM)	–	–	–	–
CCCc1nn(C)c2c(N3CCN(c4ccccc4O)CC3)nc(-c3ccc([N+](=O)[O-])o3)nc12	inactive	> 32	> 50	> 32	–	–	–	–
CCCc1nn(C)c2c(NCCCN3CCOCC3)nc(-c3ccc([N+](=O)[O-])o3)nc12	inactive	> 32	> 50	> 32	–	–	–	–
CCCc1nn(C)c2c(N3CCCCC3)nc(-c3ccc([N+](=O)[O-])o3)nc12	inactive	> 32	> 50	> 32	–	–	–	–
CCCc1nn(C)c2c(Nc3ccc(Br)cc3)nc(-c3ccc([N+](=O)[O-])o3)nc12	inactive	> 32	> 50	> 32	–	–	–	–
CCCc1nn(C)c2c(N3CCC(CCO)CC3)nc(-c3ccc([N+](=O)[O-])o3)nc12	inactive	> 32	> 50	> 32	–	–	–	–
CCCc1nn(C)c2c(N3CCCC3)nc(-c3ccc([N+](=O)[O-])o3)nc12	inactive	> 32	> 50	> 32	–	–	–	–
CCCc1nn(C)c2c(NCCN3CCOCC3)nc(-c3ccc([N+](=O)[O-])o3)nc12	inactive	> 32	> 50	> 32	–	–	–	–
CCCc1nn(C)c2c(N3CCN(c4ccncc4)CC3)nc(-c3ccc([N+](=O)[O-])o3)nc12	inactive	0.25 (≈ 0.557 µM)	> 50	1 (≈ 2.23 µM)	–	–	–	–

Compound	MIC (Escherichia coli)	MIC (Staphylococcus aureus [1]) [µg/mL]	IC50 at 24 h [2] [µg/mL]	MIC (Staphylococcus aureus [3]) [µg/mL]	MIC (Staphylococcus aureus [4]) [µg/mL]	MIC (Staphylococcus aureus [5]) [µg/mL]	MIC (Staphylococcus aureus [6]) [µg/mL]	MIC (Staphylococcus aureus [7]) [µg/mL]
CCCc1nn(C)c2c(=O)[nH]c(-c3ccc([N+](=O)[O-])o3)nc12	inactive	8 (≈ 26.4 µM)	> 50	8 (≈ 26.4 µM)	–	–	–	–
CCCc1nn(C)c2c(Nc3cccc(O)c3)nc(-c3ccc([N+](=O)[O-])o3)nc12	inactive	1 (≈ 2.54 µM)	> 50	4 (≈ 10.1 µM)	–	–	–	–
CCCc1nn(C)c2c(NCc3ccccc3)nc(-c3ccc([N+](=O)[O-])o3)nc12	inactive	> 32	> 50	> 32	–	–	–	–
CCCc1nn(C)c2c(Nc3ccc(OC)cc3)nc(-c3ccc([N+](=O)[O-])o3)nc12	inactive	> 32	> 50	> 32	–	–	–	–
CCCc1nn(C)c2c(Nc3ccccc3O)nc(-c3ccc([N+](=O)[O-])o3)nc12	inactive	1 (≈ 2.54 µM)	> 50	0.5 (≈ 1.27 µM)	–	–	–	–
CCCc1nn(C)c2c(N3CCC(=O)CC3)nc(-c3ccc([N+](=O)[O-])o3)nc12	inactive	16 (≈ 41.6 µM)	> 50	> 32	–	–	–	–
CCCc1nn(C)c2c(N3CCC(CO)CC3)nc(-c3ccc([N+](=O)[O-])o3)nc12	inactive	> 32	> 50	> 32	–	–	–	–
CCCc1nn(C)c2c(Nc3ccc(F)cc3)nc(-c3ccc([N+](=O)[O-])o3)nc12	inactive	0.25 (≈ 0.631 µM)	> 50	8 (≈ 20.2 µM)	–	–	–	–
CCCc1nn(C)c2c(NCc3cccnc3)nc(-c3ccc([N+](=O)[O-])o3)nc12	inactive	4 (≈ 10.2 µM)	> 50	8 (≈ 20.3 µM)	–	–	–	–
CCCc1nn(C)c2c(NCCCCCO)nc(-c3ccc([N+](=O)[O-])o3)nc12	inactive	0.5 (≈ 1.29 µM)	38.1 (≈ 98.1 µM)	4 (≈ 10.3 µM)	–	–	–	–
CCCc1nn(C)c2c(N3CCN(C)CC3)nc(-c3ccc([N+](=O)[O-])o3)nc12	inactive	> 32	> 50	> 32	–	–	–	–
O=C(O)c1cn(C2CC2)c2cc(N3CCNCC3)c(F)cc2c1=O [CIPROFLOXACIN]	–	–	–	0.25 (≈ 0.754 µM)	4.14 (≈ 12.5 µM)	0.25 (≈ 0.754 µM)	4.14 (≈ 12.5 µM)	0.25 (≈ 0.754 µM)
CCCc1nn(C)c2c(NCc3ccc(OC)cc3)nc(-c3ccc([N+](=O)[O-])o3)nc12	inactive	> 32	> 50	> 32	–	–	–	–
CCCc1nn(C)c2c(NCc3ccncc3)nc(-c3ccc([N+](=O)[O-])o3)nc12	inactive	1 (≈ 2.54 µM)	> 50	1 (≈ 2.54 µM)	–	–	–	–
CCCc1nn(C)c2c(NCCCCO)nc(-c3ccc([N+](=O)[O-])o3)nc12	inactive	0.25 (≈ 0.668 µM)	> 50	4 (≈ 10.7 µM)	–	–	–	–
CCCc1nn(C)c2c(NCCCCCCO)nc(-c3ccc([N+](=O)[O-])o3)nc12	inactive	2 (≈ 4.97 µM)	> 50	32 (≈ 79.5 µM)	–	–	–	–
CCCc1nn(C)c2c(NCCN3CCCCC3)nc(-c3ccc([N+](=O)[O-])o3)nc12	inactive	> 32	> 50	> 32	–	–	–	–
CCCc1nn(C)c2c(N3CCC(c4ccccc4)CC3)nc(-c3ccc([N+](=O)[O-])o3)nc12	inactive	> 32	> 50	> 32	–	–	–	–
CCCc1nn(C)c2c(Nc3ccc(C(F)(F)F)cc3)nc(-c3ccc([N+](=O)[O-])o3)nc12	inactive	> 32	> 50	> 32	–	–	–	–
